Eleven compounds from ChEMBL document CHEMBL4177770, “Discovery of MK-6169, a Potent Pan-Genotype Hepatitis C Virus NS5A Inhibitor with Optimized Activity against Common Resistance-Associated Substitutions” (J Med Chem, 2018) can be followed below.

One may read the EC90 as the point of the concentration-response curve where the effect stands at 90%. Broadly, the half-life is the time in which the quantity being followed falls by half. High values mean slow decline, low ones rapid decline. A word on the clearance: it is the rate of elimination divided by the concentration. Higher therefore signals efficient removal. One may read the AUC as concentration integrated over time. A low value points to low exposure. What is called Cmax is the maximum level reached in the sampled fluid or tissue. Broadly, the bioavailability is dose-corrected exposure relative to a reference, in per cent.

Positions count from the first letter of the chain named.

Data set [1] concerns the target T1, Nonstructural protein 5A (Hepatitis C virus) (UniProt Q5L478).
T1 sequence (whole entry): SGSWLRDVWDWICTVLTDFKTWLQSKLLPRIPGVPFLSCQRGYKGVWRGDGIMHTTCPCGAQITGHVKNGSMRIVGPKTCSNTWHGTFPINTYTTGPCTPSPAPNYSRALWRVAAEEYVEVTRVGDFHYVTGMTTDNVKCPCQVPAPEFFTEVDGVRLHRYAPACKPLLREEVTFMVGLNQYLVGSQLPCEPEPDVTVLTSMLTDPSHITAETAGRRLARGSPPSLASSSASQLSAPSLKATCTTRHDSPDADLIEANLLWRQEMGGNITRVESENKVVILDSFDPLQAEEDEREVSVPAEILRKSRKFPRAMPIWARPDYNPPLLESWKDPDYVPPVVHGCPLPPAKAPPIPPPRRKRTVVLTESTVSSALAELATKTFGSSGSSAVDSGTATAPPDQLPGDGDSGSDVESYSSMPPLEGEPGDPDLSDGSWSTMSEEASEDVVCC
Put plainly: Inhibition of NS5A in HCV genotype 1a infected in HuH7 replicon cells assessed as decrease in viral replication after 3 days by RT-PCR method. In kind it is cell-based. Conditions: Hepatitis C virus subtype 1a. In general terms: Replicon systems follow genome replication, usually without infectious particles.

Data set [2] deals with T1, Nonstructural protein 5A (Hepatitis C virus). Put plainly: Inhibition of NS5A in HCV genotype 1b infected in HuH7 replicon cells assessed as decrease in viral replication after 3 days by RT-PCR method. The note with it: Hepatitis C virus subtype 1b. In kind it is cell-based.
The target is the same in data set [3]. Description: Inhibition of NS5A L31M mutant in HCV genotype 2b infected in HuH7 replicon cells assessed as decrease in viral replication after 3 days by RT-PCR method. In kind it is cell-based. The note with it: Hepatitis C virus subtype 2b.
The target is the same in data set [4]. Put plainly: Inhibition of NS5A in HCV genotype 3a infected in HuH7 replicon cells assessed as decrease in viral replication after 3 days by RT-PCR method. Type of data set: cell-based. The note with it: Hepatitis C virus subtype 3a.
Data set [5] has the same target. Put plainly: Inhibition of NS5A in HCV genotype 4a infected in HuH7 replicon cells assessed as decrease in viral replication after 3 days by RT-PCR method. In kind it is cell-based. The note with it: Hepatitis C virus subtype 4a.
Data set [6] deals with T2, Nonstructural protein 5A (Hepatitis C virus), Q5L478 [Y93H].
T2 sequence (whole entry): T1 sequence (whole entry) with Y93H
Description: Inhibition of NS5A Y93H mutant in HCV genotype 1a infected in HuH7 replicon cells assessed as decrease in viral replication after 3 days by RT-PCR method. In kind it is cell-based. Conditions: Hepatitis C virus subtype 1a.

The target in data set [7] is T1, Nonstructural protein 5A (Hepatitis C virus). Put plainly: Inhibition of NS5A L31V mutant in HCV genotype 1a infected in HuH7 replicon cells assessed as decrease in viral replication after 3 days by RT-PCR method. Type of data set: cell-based. Conditions: Hepatitis C virus subtype 1a.
Data set [8] in a line: Half life in Wistar Han rat at 2 mg/kg, iv by LC/MS method. In kind it is ADME, organism-based. The note with it: in vivo. In outline: (§1)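 Male Wistar Han rats, two per group, dosed IV at 2 mg/kg in 60% PEG200. Plasma was obtained by centrifuging the blood, and compound concentrations were measured by LC/MS.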
Data set [9] can be described thus: Clearance in Wistar Han rat at 2 mg/kg, iv by LC/MS method. Conditions: in vivo. Type of data set: ADME, organism-based. In outline:
as §1

The nature of data set [10]: AUC in Wistar Han rat at 10 mg/kg, po by LC/MS method. Type of data set: ADME, organism-based. The note with it: in vivo. The method, boiled down: (§2)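 Male Wistar Han rats, two per dosing group, dosed orally at 10 mg/kg in 10% TWEEN. Plasma was separated from collected blood by centrifugation and analysed by LC/MS.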
Data set [11] can be described thus: Cmax in Wistar Han rat at 10 mg/kg, po by LC/MS method. Conditions: in vivo. Type of data set: ADME, organism-based. On the set-up: dose 10 mg/kg, route oral. The method, boiled down:
as §2

A short description of data set [12]: Drug level in Wistar Han rat at 10 mg/kg, po measured at 24 hrs by LC/MS method. In kind it is ADME, organism-based. Conditions: in vivo, read-out: Drug uptake. The method, boiled down:
as §2

The nature of data set [13]: Oral bioavailability in Wistar Han rat at 10 mg/kg by LC/MS method. Type of data set: ADME, organism-based. Conditions: in vivo. The method, boiled down: as §2

As to `COC(=O)N[C@H](C(=O)N1CCC[C@H]1c1ncc(-c2cc(F)c3c(c2)O[C@@H](c2cnc(C(C)C)s2)n2c-3cc3cc(-c4cnc([C@@H]5CCCN5C(=O)[C@@H](NC(=O)OC)[C@@H]5CCOC(C)(C)C5)[nH]4)ccc32)[nH]1)C(C)C`, the EC90 in [1] was 6 pM; in [2], 6 pM; in data set [3], 19 pM; in data set [4], 38 pM; in data set [5] it was 7 pM; in [6], 329 pM. For the same compound, the EC90 in [7] came to 4 pM.
For the compound `COC(=O)N[C@H](C(=O)N1CCC[C@H]1c1ncc(-c2ccc3c(c2)cc2n3[C@H](c3ccc(C4CC4)s3)Oc3cc(-c4cnc([C@@H]5CCCN5C(=O)[C@@H](NC(=O)OC)[C@@H]5CCOC(C)(C)C5)[nH]4)cc(F)c3-2)[nH]1)C(C)C`, the concentration for an effect of 90% (EC90) in [1] was determined as 6 pM; in data set [2], 5 pM; in [3] it was 31 pM; in data set [4] it was 13 pM; in data set [5] it was 4 pM; in data set [6] it was 36 pM. Besides, the EC90 in data set [7] was 1 pM. The half-life in data set [8] was 6 h. This compound yielded a clearance in data set [9] of 9 mL/min/kg. The AUC in [10] worked out at 0.45 µM·h. In [11], this compound displayed a Cmax of 40 nM. Besides, the concentration at 24 h in [12] stood at 4 nM. For the same compound, the bioavailability in data set [13] came out at 2%.
As for `COC(=O)N[C@H](C(=O)N1CCC[C@H]1c1ncc(-c2cc(F)c3c(c2)O[C@@H](c2ccc(C4CC4)s2)n2c-3cc3cc(-c4cnc([C@@H]5CCCN5C(=O)[C@@H](NC(=O)OC)C5CCO[C@@H](C)C5)[nH]4)ccc32)[nH]1)C(C)C` (some centres not stated), the EC90 in data set [1] is 5 pM; in data set [2], 7 pM; in data set [3], 23 pM; in data set [4], 8 pM; in [5], 7 pM; in [6], 13 pM. Further, the 90% effect concentration (EC90) in data set [7] came out at 2 pM. In addition, in [8], the half-life was 5.5 h. The same compound had a clearance in [9] of 11 mL/min/kg. In data set [10], this compound showed an AUC of 0.19 µM·h. Also, in data set [11], the Cmax is 21 nM. Moreover, in data set [12], the concentration at 24 h is 1 nM. Besides, the bioavailability in [13] is 1.3%.
`COC(=O)N[C@H](C(=O)N1CCC[C@H]1c1ncc(-c2cc(F)c3c(c2)O[C@@H](c2ccc4c(c2)O[C@@H](C)CC4)n2c-3cc3cc(-c4cnc([C@@H]5CCCN5C(=O)[C@@H](NC(=O)OC)[C@@H]5CCOC(C)(C)C5)[nH]4)ccc32)[nH]1)C(C)C`: the EC90 in [1] amounted to 5 pM; in [2], 7 pM; in data set [3], 102 pM; in data set [4], 8 pM; in [5] it was 8 pM; in data set [6], 348 pM. Further, in [7], the EC90 worked out at 5 pM.
For the compound `COC(=O)N[C@H](C(=O)N1CCC[C@H]1c1ncc(-c2cc(F)c3c(c2)O[C@@H](c2ccc(C4CC4)s2)n2c-3cc3cc(-c4cnc([C@@H]5CCCN5C(=O)[C@@H](NC(=O)OC)C5CC(C)(C)OC(C)(C)C5)[nH]4)ccc32)[nH]1)C(C)C`, the EC90 worked out at 4 pM in data set [1]; 2 pM in data set [2]; 73 pM in [3]; 7 pM in [4]; 4 pM in data set [5]; 47 pM in [6]. Also, the EC90 in data set [7] amounted to 4 pM. Besides, the half-life in data set [8] is 7.7 h. Besides, the clearance in data set [9] worked out at 7 mL/min/kg. Moreover, in data set [10], the area under the curve (AUC) worked out at 0.7 µM·h. The compound also showed a Cmax in data set [11] of 76 nM. Also, the concentration at 24 h in data set [12] worked out at 5 nM. The bioavailability in [13] was 3.1%.
With `CC[C@@H]1CC([C@H](NC(=O)OC)C(=O)N2CCC[C@H]2c2ncc(-c3ccc4c(c3)cc3n4[C@H](c4ccc(C5CC5)s4)Oc4cc(-c5cnc([C@@H]6CCCN6C(=O)[C@@H](NC(=O)OC)C(C)C)[nH]5)cc(F)c4-3)[nH]2)C[C@H](CC)O1` (some centres not stated), the EC90 amounted to 17 pM in data set [1], 2700 pM in data set [3], 62 pM in data set [4] and 642 pM in data set [6].
Take `COC(=O)N[C@H](C(=O)N1CCC[C@H]1c1ncc(-c2cc(F)c3c(c2)O[C@@H](c2ccc(C4CC4)s2)n2c-3cc3cc(-c4cnc([C@@H]5CCCN5C(=O)[C@@H](NC(=O)OC)C5CCOC6(CC6)C5)[nH]4)ccc32)[nH]1)C(C)C` (some centres not stated): the EC90 in [1] stood at 6 pM; in data set [2] it was 4 pM; in [3] it was 36 pM; in [4], 8 pM; in data set [5], 4 pM; in data set [6] it was 49 pM. Moreover, the EC90 in data set [7] is 7 pM. In data set [8], the half-life was 5.7 h. In data set [9], the clearance amounted to 5 mL/min/kg. The AUC in [10] came to 0.58 µM·h. Also, the Cmax in data set [11] was found to be 57 nM. Also, the concentration at 24 h in data set [12] was found to be 4 nM. Further, the bioavailability in data set [13] worked out at 1.9%.
In the case of `CCCc1ccc([C@@H]2Oc3cc(-c4cnc([C@@H]5CCCN5C(=O)[C@@H](NC(=O)OC)C(C)C)[nH]4)cc(F)c3-c3cc4cc(-c5cnc([C@@H]6CCCN6C(=O)[C@@H](NC(=O)OC)[C@@H]6CCOC(C)(C)C6)[nH]5)ccc4n32)s1`, the EC90 is 10 pM in [1]; 9 pM in [2]; 84 pM in data set [3]; 16 pM in data set [4]; 11 pM in data set [5]; 78 pM in data set [6]. Further, the EC90 in data set [7] worked out at 6 pM.
On to `COC(=O)N[C@H](C(=O)N1CCC[C@H]1c1ncc(-c2ccc3c(c2)cc2n3[C@H](c3ccc4c(c3)OCCC4)Oc3cc(-c4cnc([C@@H]5CCCN5C(=O)[C@@H](NC(=O)OC)C5CCOCC5)[nH]4)cc(F)c3-2)[nH]1)C(C)C`, for which the EC90 was 2 pM in data set [1]; 3 pM in data set [2]; 5 pM in data set [3]; 3 pM in [4]; 2 pM in data set [5]; 8 pM in data set [6]. Moreover, the EC90 in data set [7] worked out at 1 pM. In data set [8], this compound showed a half-life of 1.9 h. This compound also gave a clearance in [9] of 19 mL/min/kg. This compound came in with an AUC in data set [10] of 0.05 µM·h. Also, the Cmax in data set [11] amounted to 10 nM. This compound showed a bioavailability in data set [13] of 0.5%.
Consider `COC(=O)N[C@H](C(=O)N1CCC[C@H]1c1ncc(-c2cc(F)c3c(c2)O[C@@H](c2nc4c(s2)CCC4)n2c-3cc3cc(-c4cnc([C@@H]5CCCN5C(=O)[C@@H](NC(=O)OC)[C@@H]5CCOC(C)(C)C5)[nH]4)ccc32)[nH]1)C(C)C`, for which the EC90 in data set [1] is 5 pM; in data set [2] it was 4 pM; in data set [3] it was 174 pM; in [4], 13 pM; in [5] it was 7 pM; in [6], 590 pM.
Consider `COC(=O)N[C@H](C(=O)N1CCC[C@H]1c1ncc(-c2ccc3c(c2)cc2n3[C@H](c3ccc4c(c3)OCCN4C)Oc3cc(-c4cnc([C@@H]5CCCN5C(=O)[C@@H](NC(=O)OC)C5CCOCC5)[nH]4)cc(F)c3-2)[nH]1)C(C)C`, for which the EC90 was found to be 71 pM in data set [1]; 7 pM in data set [2]; 54 pM in data set [3]; 17 pM in [4]; 9 pM in [5]; 73 pM in data set [6]. The half-life in [8] was 3.8 h. For the same compound, the clearance in [9] was found to be 13 mL/min/kg. The AUC in [10] was 0.1 µM·h. Further, the peak level in [11] (Cmax) was 16 nM. Also, the concentration at 24 h in [12] is 1 nM. Besides, the bioavailability in data set [13] was found to be 0.8%.
